Compound activity: PubChem, The Scripps Research Institute Molecular Screening Center
Shown are actives, neighbours in structure and some others; about 1.9% of the full set was active somewhere.
MBD2 inh: blocks human MBD2 binding to methylated DNA; Q9UBB5; TR-FRET, MBD2 binding to methylated oligonucleotide; inhibition, % at 4.4 µM; 370,000 tested, 0.31% active; AID 686964; in the data active means inhibition above about 13%
Rin1 Abl inh: blocks binding of human Rin1 to Abl; P00519+Q13671; TR-FRET Rin1/Abl binding, biochemical; inhibition, % at 7.35 µM; 360,000 tested, 0.4% active; AID 588664; in the data active means inhibition above about 5%, passing the limit was not always enough
UHRF1 binding: human UHRF1 methylated DNA binding inhibitors. inhibition, % at 4.4 µM. UHRF1 binding to methylated oligo, TR-FRET. 370,000 tested, 0.75% active; in the data active means inhibition above about 21%;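 further: UHRF1 SRA domain binding a hemimethylated CpG hairpin DNA probe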
TDP2 absorb: TDP2 (human) inhibition, absorbance primary screen | recombinant TDP2, T5PNP hydrolysis, p-nitrophenol absorbance 415 nm | 370,000 tested, 0.34% active | AID 720702 | inhibition, % at 12.8 µM;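 active means inhibition above the mean of all tested compounds plus 3 SD, set per campaign, cut at about 25% in these data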
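Incubation: 2 h at 37 °C; Test system: recombinant human TDP2; Quantity: enzyme 120 nM; Read-out basis: percent inhibition; Medium: 50 mM Tris-HCl pH 7.5 with Mg2+, KCl, DTT, BSA; Repeats: single replicate; Compound: 12.8 µM single point, 1% DMSO; Signal: epi absorbance; Reagent: 5 mM T5PNP chromogenic substrate; Benchmarks: no-enzyme high, DMSO-plus-enzyme low.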
LEDGF integ inh: blocks HIV-1 LEDGF/p75-dependent DNA integration. TR-FRET IN-LEDGF/p75 DNA integration, Eu/Cy5. inhibition, % at 3.7 µM. 370,000 tested, 0.64% active;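 active means inhibition above the screen-wide mean plus 3 SD, cut at about 13% in these data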;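 further: signal is the Cy5 over europium emission ratio at 671 and 618 nm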
Rin1 Abl conf: Rin1-Abl interaction inhibition confirmation; shares compounds with Rin1 Abl inh; AID 602124; inhibition, % at 7.35 µM; 1,300 tested, 49% active; TR-FRET Rin1-Abl binding, purified proteins
GFP quench: counter-screen for Rin1-Abl inhibitors: GFP fluorescence quenchers | inhibition, % at 6.75 µM | 1,300 tested, 8.5% active | shares compounds with Rin1 Abl inh | inhibitors/quenchers counterscreen;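 further: ABL1-eGFP fusion protein alone without its partner RIN1-SBP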
GFP quench dose: quenches GFP in dose response, Rin1-Abl counter-screen | shares compounds with Rin1 Abl inh | GFP fluorescence interference/quenching counterscreen | IC50, µM | 230 tested, under 10 active; call rule not given here;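 further: ABL1-eGFP fusion protein alone without its RIN1 binding partner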
Hits are given with their value; - = inactive; . = no result given. Unless noted, no stated cut-off is given here; in the data, active means inhibition above about 6.5%; inactive means the rest.

SMILES	MBD2 inh	Rin1 Abl inh	UHRF1 binding	TDP2 absorb	LEDGF integ inh	Rin1 Abl conf	GFP quench	others
Cc1csc2c(NC3CCN(Cc4ccccc4)CC3)ncnc12	-	5.6	-	-	-	-	-
CC1(C(=O)Nc2ccc3nc[nH]c3c2)CCN1C(=O)Cc1ccc(-c2ccccc2)cc1 (configuration not stated)	-	-	-	-	-	.	.
Cc1cc2oc(C(=O)NCCc3ccc(S(N)(=O)=O)cc3)cc(=O)c2cc1C	-	-	-	-	-	.	.
Cc1ccc(C)c(N2CCN(c3ccc4cc(S(=O)(=O)N5CCCCC5)ccc4n3)CC2)c1	-	-	-	-	-	.	.
Cn1cc(SCC(=O)Nc2nc3ccccc3s2)c2ccccc21	-	7.0	-	-	-	-	-
CCCC#Cc1ccc(CC[C@H]2O[C@H]3CC[C@@H](CO)O[C@H]3C[C@H]2NC(=O)CN2CCOCC2)cc1	-	.	-	-	-	.	.
Nc1nc(NC2CCCC2)cc(=O)[nH]1	-	18	-	-	-	24	-	GFP quench dose=-
CCOC(=O)CSc1nc2cc(C(=O)N3CCC(C(N)=O)CC3)ccc2c(=O)n1-c1ccccc1	.	9.0	.	.	.	-	-
Cn1c(=O)c2c(nc(NCc3ccco3)n2Cc2ccccc2Cl)n(C)c1=O	-	7.1	-	-	-	6.7	-
CC(C)N(C)c1ncnc2c1ncn2[C@H]1CN(Cc2ccc(Cl)cc2)C[C@@H](CO)O1	-	6.2	-	-	-	6.3	-
CC(NC(=O)c1ccc(S(=O)(=O)N(C)C)cc1)c1ccc(-n2ccnc2)cc1 (configuration not stated)	-	-	-	-	-	.	.
O=[N+]([O-])c1cccc(S(=O)(=O)NCCOc2cccc3cccnc23)c1	-	10	-	-	-	-	-
O=C(CSc1nnc(-c2ccccc2F)n1Cc1ccco1)Nc1ccccc1-c1ccccc1	-	.	-	-	-	.	.
O=C(N/N=C/c1cccnc1)c1cccc(Cl)c1	-	-	-	-	-	.	.
CCOC(=O)CCCCCC(=O)Nc1ccc2c(c1)C(=O)N([C@H](C)CO)C[C@H](C)[C@@H](CN(C)C(=O)Nc1ccccc1)OCCCC[C@@H](C)O2	-	16	-	-	-	22	-	GFP quench dose=-
CCCCCCCOC(=O)C1=C(C)Nc2ncnn2C1c1cccs1 (configuration not stated)	-	7.5	-	-	-	-	-
CCOC(=O)[C@@]12CCCC3=C1N(CCC3)C(=O)[C@H]2CC(=O)NCC1CCCCC1	-	.	-	-	-	.	.
O=C(Nc1ccc(C(=O)O)cc1)/C(=C\c1ccccc1)NC(=O)c1ccco1	-	8.6	-	-	-	-	-
Cc1cccc(NC(=O)C2CC(=O)OC23CCCCC3)c1 (configuration not stated)	-	-	-	-	-	.	.
Cc1ccccc1NC(=O)Nc1ccc(C(F)(F)F)cc1	-	9.0	-	-	-	-	-
COCCNc1ncnc2c1ncn2[C@H]1CN(Cc2ccc(-c3ccccc3)cc2)C[C@@H](CO)O1	-	9.6	-	-	-	11	-
CN(C)[C@@H]1CCN(c2cccc3c2S(=O)(=O)N2CC[C@H](C2)O3)C1	-	.	-	-	-	.	.
COC(=O)[C@@]12CCCCC=C1N(CCc1ccc(Cl)cc1)C(=O)[C@H]2CC(=O)NCc1cccc2ccccc12	-	.	-	-	-	.	.
C#CCOCCOCCOCCNc1nc(N2CCN(C(=O)CCCCCCCCCCNC(=O)Cn3cc(CCCCCN)nn3)CC2)nc(N2CCN(C(=O)CCCCCCCCCCNC(=O)[C@@H](CCSC)n3cc(CCO)nn3)CC2)n1	.	14	.	.	.	13	-
COc1cccc(C(=O)NC2CC3CCCC(C2)N3CC(=O)Nc2ccc(N(C)C)cc2)c1 (configuration not stated)	-	-	-	-	-	.	.
SMILES	MBD2 inh	Rin1 Abl inh	UHRF1 binding	TDP2 absorb	LEDGF integ inh	Rin1 Abl conf	GFP quench	others
O=C(NC1CCCCN(Cc2cccc(C(F)(F)F)c2)C1=O)c1ccc(Cl)cc1 (configuration not stated)	-	.	-	-	-	.	.
COc1cc(CN2C[C@@H](CO)O[C@@H](n3cnc4c(NCc5ccc(F)cc5)ncnc43)C2)cc(OC)c1OC	-	11	-	-	-	6.5	-
Cc1ccccc1CS(=O)(=O)Cc1ccc(C(=O)Nc2cccc(C)c2C)o1	-	.	-	-	-	.	.
CC[C@@H](NCCCn1ccc(NC(=O)OCc2ccccc2)nc1=O)c1ccccc1	-	8.4	-	-	-	8.8	-
COc1cccc(C(C)(O)c2nc(-c3ccc(Cl)cc3)cs2)c1 (configuration not stated)	-	-	-	-	-	.	.
O=C(Nc1ccc(Oc2ccccc2)cc1)C1CCN(c2c3c(nc4ncnn24)CCC3)CC1	-	6.0	-	-	-	12	-
O=C(Nc1ccc(F)cc1)OCc1cn(Cc2cccc(C(F)(F)F)c2)nn1	-	.	-	-	-	.	.
O=C(OCc1cn(Cc2ccc(C(F)(F)F)cc2)nn1)N1CCOCC1	-	.	-	-	-	.	.
CCCCC(=O)C1CCN(Cc2ccccc2)CC1	-	11	-	-	-	17	-	GFP quench dose=-
COCCn1c(SCC(=O)Nc2ccc3c(c2)OCCO3)nc2ccccc2c1=O	-	7.0	-	-	-	-	-
Cc1ccc2cc(C3C(C#N)=C(N)Oc4c3ccc3cccnc43)c(=O)[nH]c2c1 (configuration not stated)	.	-	.	.	.	.	.
Cn1c(SCc2ccccc2)nccc1=O	-	-	-	-	-	.	.
CC(C)c1ccc(NC(=O)CSc2nnc(CN3CCOCC3)n2C)cc1	-	18	-	-	-	26	-	GFP quench dose=-
Cc1ccc(S(=O)(=O)N2C=C(c3ccccc3)c3ccccc3-c3ccccc32)cc1	-	.	-	-	-	.	.
O=C(Nc1ccc(C(=O)OC[C@@H]2CCCN3CCCC[C@H]23)cc1)c1cccc(Br)c1	-	8.5	-	-	-	10	-
CCCC(=O)Nc1ccc2c(c1)C(=O)N(C)[C@H]1CC[C@@H](CC(=O)OC)O[C@@H]1CO2	-	.	-	-	-	.	.
O=S(=O)(c1ccc2c(c1)oc1ccccc12)N1CCOCC1	-	8.5	-	-	-	-	-
O=C(CNS(=O)(=O)c1cccs1)N1CCN(c2ncccn2)CC1	-	.	-	-	-	.	.
CCOC(=O)CCCCCC(=O)Nc1ccc2c(c1)C(=O)N([C@@H](C)CO)C[C@@H](C)[C@H](CN(C)C(=O)Nc1ccccc1)OCCCC[C@H](C)O2	-	16	-	-	-	18	-	GFP quench dose=-
